Bioassay records as filed in PubChem.
CRFBP-R2 block: antagonists of CRF-binding protein/CRF-R2 receptor complex; HEK293 CRF-R2/CRF-BP, CRF-induced calcium fluorescence; inhibition, % at 11.8 µM; actives 0.59% (n = 350,000);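 active = inhibition of the ligand-induced calcium signal above about 50% at the single tested concentration, limit read from the data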
Tn6 DDE FP: disrupts Tn6 cyclic peptide binding to fibrin D-Dimer-E complex; Fibrin DD(E) TRITC-Tn6 fluorescence polarization displacement; inhibition, % at 8.3 µM; actives 0.21% (n = 370,000);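 active = inhibition above a per-campaign cutoff: mean of compounds within control limits plus 3 SD, cut at about 15% in these data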;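 also: 0% = median of all compound wells on the plate and 100% = blocking peptide control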
Target sequence (P02675 whole entry, looked up): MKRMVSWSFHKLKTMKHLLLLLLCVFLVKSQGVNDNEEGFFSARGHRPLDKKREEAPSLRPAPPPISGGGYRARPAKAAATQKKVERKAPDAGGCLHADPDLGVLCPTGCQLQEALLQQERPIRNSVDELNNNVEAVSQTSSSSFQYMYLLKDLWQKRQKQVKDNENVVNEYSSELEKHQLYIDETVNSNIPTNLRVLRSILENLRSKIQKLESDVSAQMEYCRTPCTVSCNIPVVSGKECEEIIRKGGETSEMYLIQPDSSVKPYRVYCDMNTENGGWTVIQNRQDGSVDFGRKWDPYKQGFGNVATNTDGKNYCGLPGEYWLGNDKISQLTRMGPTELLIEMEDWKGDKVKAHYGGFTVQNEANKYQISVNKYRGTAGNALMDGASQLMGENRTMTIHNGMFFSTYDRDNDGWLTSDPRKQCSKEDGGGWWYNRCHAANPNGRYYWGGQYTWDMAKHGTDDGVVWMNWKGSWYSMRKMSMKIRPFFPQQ
CRFR2-BP ag: agonists of human CRF-binding protein/CRF-R2 receptor complex; HEK293 CRF-R2/CRF-BP, calcium dye fluorescence (FLIPR); percent of saturating CRF peptide response; activation, % at 13.2 µM; actives 0.46% (n = 350,000);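 active = activation of at least 50%, plus an integration ratio under a set limit after plate pattern correction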;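 also: plate controls were neutral control wells without compound for no effect and CRF at EC100 for full effect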
Tn7 DDE FP: DD(E)-Tn7 binding inhibition, primary FP screen; inhibition, % at 8.3 µM; P02675; actives 0.13% (n = 370,000); FP displacement of FITC-Tn7 peptide from fibrin DD(E); 0% = median of compound wells per plate;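 active = inhibition above the mean of compounds falling within the control limits plus 3 SD of them, cut at about 14% in these data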;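 also: 0% = plate median of compound wells and 100% = 10 µM Aha-Tn7 peptide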
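Assay system: human fibrin DD(E). Input: DD(E) 2 µM final. Medium: Tris buffer with calcium and detergent, pH 7.8. Compound dosing: single point at 8.3 µM. Timing: 10 min plus 3 h, room temperature. Technique: fluorescence polarization of the labelled Tn7 tracer. Read-out: percent inhibition. Replicates: singlicate testing.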
Tn7 DDE conf: confirmation of inhibitors of Tn7 binding to human fibrin DD(E). AID 720628. actives 5% (n = 460). shares compounds with Tn7 DDE FP. inhibition, % at 8.3 µM. FP displacement of TRITC-Tn7 peptide from DD(E); 0% set at plate's compound-well median;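 active = inhibition above the campaign cutoff, the mean of compounds within control limits plus 3 SD, cut at about 14% in these data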;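 also: 100% = median FP of high control wells holding Aha-Tn7 inhibitor peptide; displacers lower polarization since freed probe rises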
Tn7 DDE ctr: counter-screen hit for Tn7 peptide-fibrin DD(E) binding disruption; TRITC-Tn7 probe displacement, fluorescence polarization; shares compounds with Tn7 DDE FP; inhibition, % at 8.3 µM; actives 3% (n = 460); AID 720633;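 active = inhibition above the cutoff, the mean of compounds lying between the control bounds plus 3 SD of those compounds, cut at about 17% in these data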;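 also: 0% = median of compound sample wells and 100% = excess unlabeled Aha-Tn7 peptide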
The depositor's hits bear a star; / = no result given. An excerpt weighted towards active compounds, which were near 1.3% of everything screened.

SMILES	CRFBP-R2 block	Tn6 DDE FP	CRFR2-BP ag	Tn7 DDE FP	Tn7 DDE conf	Tn7 DDE ctr
CC(C)C1C(C#N)=C(N)SC(N)=C1C#N	-23	6	0	14*	2	0
O=C(c1cc(F)ccc1F)N1CCCC(c2nc(-c3cccs3)no2)C1 (stereo not given)	/	4	/	2	/	/
COc1ccc(OC)c(CN2C(=O)c3ccnn3CC2(C)c2nnnn2C2CCCC2)c1 (stereo not given)	/	-2	/	5	/	/
c1cc2nncn2nc1N1CCCC1	-18	8	1	9	/	/
Cc1ccccc1NC(=O)COc1coc(CN2CCCc3ccccc32)cc1=O	5	2	0	15*	1	-4
NC(=O)C(CCc1nc2ccccc2[nH]1)NS(=O)(=O)c1ccccc1 (stereo not given)	-18	5	1	15*	6	0
COc1cc(C)c(Cl)c(C)c1S(=O)(=O)NCc1ccc2c(c1)OCO2	-11	3	-1	16*	-1	-6
O=S1(=O)c2ccc(Br)cc2OC[C@H](Cc2ccccc2)N1Cc1cn(Cc2ccc(F)cc2)nn1	/	-1	/	-5	/	/
Cc1cc(C)cc(NC(=O)N2CCN(Cc3ccc4c(c3)OCO4)CC2)c1	12	-2	-2	14*	2	0
CCN(CC)CCCNc1ccc2ncn3c4ccc(O)cc4c(=O)c1c23	-245	4	215*	40*	13	-4
CCOc1ccc(S(=O)(=O)N2CCCCC2)c2ccccc12	15	3	0	1	/	/
CN(C(=O)c1cccc(NC(=O)Cc2cccc(NC(=O)C3CCN(C(=O)C4CCCCC4)CC3)c2)c1)C1CC1	3	-4	0	15*	4	-5
Cc1ccc(C(=O)/C=C/c2c[nH]c3ccccc23)cc1	6	-6	5	-4	/	/
COc1cc2c(c(OC)c1OC)-c1ccc(NCc3ccccc3)c(=O)cc1C(NC(C)=O)CC2 (stereo not given)	7	-1	10	15*	-7	-11
COc1ccc(OCC(=O)N2CCN(c3nnc(-c4ccc(C)cc4)c4ccccc34)CC2)cc1	13	-9	2	-8	/	/
O=C(O)c1ccc(N2CCCCCC2)c(N2C(=O)c3ccccc3C2=O)c1	-3	1	-2	-6	/	/
CCCC1CCC2(CCC(=O)N2CCO)CC1 (stereo not given)	/	-2	/	2	/	/
CCS(=O)(=O)c1nn2c(N)c(/C=C3/C=CC(=O)C(OC)=C3)c(=O)nc2s1	-70	3	33	10	/	/
Cc1cc2nc3c(=O)n(CCc4ccccc4)c(=O)[nH]c3nc2cc1N	-98	-5	152*	23*	7	5
Cc1ccccc1CN1CCCCC(NC(=O)c2c(F)cccc2F)C1=O (stereo not given)	/	5	/	5	/	/
COc1ccc(/C=C2\CCc3c2nc2ccccc2c3C(=O)O)cc1OC	-17	-10	41	23*	-6	-13
C/C(=N\NC(=O)Cn1cnc2ccccc21)c1cccs1	19	0	-1	17*	2	-4
O=c1[nH]c(-[n+]2ccccc2)c(/C=N/NC([S-])=Nc2ccccc2)s1	-1	-2	14	15*	10	6
CCCCn1c(=O)[nH]c2nc3cc(N)ccc3nc2c1=O	-298	8	232*	25*	-12	0
Clc1ccc([C@H]2OC[C@@]3(CNCC4CC4)CS[C@H](c4ccc(Cl)cc4)N23)cc1	/	4	/	-4	/	/
COc1ccc(/C=C/C(=O)N2CCN(c3ccccn3)CC2)cc1	-8	-3	-2	-6	/	/
COc1ccc(OC)c(S(=O)(=O)Nc2ccc(CC(=O)O)cc2)c1	6	-1	-1	17*	3	4
Cc1ccccc1Cn1cc(COC(=O)Nc2ccc(F)cc2)nn1	/	7	/	6	/	/
Cc1cccc(NC(=O)CCS(=O)(=O)c2ccccc2)n1	-10	5	0	14*	6	-2
FC(F)(F)c1cc(NCc2cccs2)n2ncnc2n1	28	5	-1	15*	-6	-9
